PHOSPHO1 inh: PHOSPHO1 (human) inhibition. AID 1565. 290,000 compounds, 1.1% hits. Q8TCT1. inhibition, % at 13.3 µM. recombinant PHOSPHO1, absorbance phosphatase assay; in the data active = inhibition above about 60%
Target sequence (Q8TCT1 whole entry, looked up): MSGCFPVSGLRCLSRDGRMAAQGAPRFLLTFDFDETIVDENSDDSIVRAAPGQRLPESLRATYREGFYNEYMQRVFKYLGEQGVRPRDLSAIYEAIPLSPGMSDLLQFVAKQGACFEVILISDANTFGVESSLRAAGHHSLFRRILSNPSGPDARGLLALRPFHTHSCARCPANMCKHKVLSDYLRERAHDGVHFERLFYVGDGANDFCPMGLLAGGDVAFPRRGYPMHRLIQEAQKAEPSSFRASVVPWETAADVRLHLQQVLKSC
HSF-1 act: increases HSF-1 driven luciferase reporter signal; 300,000 compounds, 1.7% hits; AID 504408; NIH3T3-HGL HSF-1 luciferase reporter, MG132, 8 h; 100% = twice DMSO control signal; activation, % at 9 µM;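 active = mean replicate activation of at least 50% with a set share of replicates each reaching 50%; inconclusive = only one of those two conditions met; inactive = mean below 50% and too few replicates reaching it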;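 note: 0% = median of the neutral control wells and 100% = twice that signal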
core dimer inh: blocks dimerization of HCV core protein; TR-FRET GST/Flag-core106 dimerization, 1536-well; inhibition, % at 5 µM; 300,000 compounds, 0.33% hits;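 active = inhibition above the mean of all tested compounds plus 3 SD, set per screening campaign, cut at about 45% in these data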
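System: GST-tagged and Flag-tagged HCV core protein residues 1-106 / Input: core106 proteins, GST 13.5 nM and Flag 17 nM / Buffer or medium: KF-containing HEPES buffer, pH 7.45, DTT, CHAPS, BSA / Probe or stimulus: Eu-anti-GST and XL665-anti-Flag labelled anti-tag antibodies / Schedule: 4 h, 22.5 °C incubation / Technique: TR-FRET 671 and 617 nm emission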
HSF1 inh: HSF1 inhibition; NIH3T3-HGL HSE-luciferase, MG132-induced, luminescence 8 h; hits give low values; activity change, negative = inhibition, % at 7.5 µM (by protocol); 300,000 compounds, 0.77% hits; AID 2098;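 active = more than half of replicate wells show activity change below -50%, luminescence cut by over half; inconclusive = some wells, but at most half, below -50%; inactive = no replicate well below -50%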;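 note: luciferase reports HSF-1 transcriptional activity via heat shock element; 0% = median of DMSO wells and -100% = zero luminescence signal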
AI-2 QS modul: modulators of Vibrio harveyi AI-2 quorum sensing system; 300,000 compounds, 0.4% hits; Vibrio harveyi JMH597 AI-2 luminescence/OD600 ratio, 9 h; hits give low values; strain lacks LuxN and CqsS sensors; 0 = neutral-control median; activity change, % at 7.5 µM; AID 2094; in the data active = activity change below about -75%, passing the limit was not always enough; inconclusive = no clear call, values can overlap the other calls;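 note: luminescence divided by OD600 gain over 9 h not by final OD600 alone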
ALR H2O2 inh: human ALR oxidase inhibition via reduced H2O2; purified ALR, DTT oxidation, H2O2 HRP-luminol luminescence; inhibition, % (concentration not given with the values); 290,000 compounds, 3.8% hits;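 active = mean replicate inhibition above about 79%, with every replicate also reaching it, limit read from the data; inconclusive = only one of the two criteria met; inactive = mean below limit and not every replicate reaching it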
Target sequence (P55789 whole entry, looked up): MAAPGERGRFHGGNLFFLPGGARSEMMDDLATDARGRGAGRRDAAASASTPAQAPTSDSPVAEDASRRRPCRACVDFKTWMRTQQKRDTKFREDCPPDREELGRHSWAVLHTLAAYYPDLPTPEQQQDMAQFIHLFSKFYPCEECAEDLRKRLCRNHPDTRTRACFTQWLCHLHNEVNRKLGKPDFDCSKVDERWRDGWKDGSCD
Starred values were filed as active, the others as inactive; ? = inconclusive; / = no result shown. In the library only some 6.8% were active in any assay of this set; here they are far more common.

SMILES	PHOSPHO1 inh	HSF-1 act	core dimer inh	HSF1 inh	AI-2 QS modul	ALR H2O2 inh
C/C(=N/NC(=O)CN1CCN(Cc2ccccc2Cl)CC1)c1cccnc1	-8.5	14.8	-6.6	5.5	9.4	-0.7
O=C(NCc1ccncc1)c1ccc(NS(=O)(=O)c2ccc(F)cc2)cc1	/	/	/	/	/	-1.3
CCN(/N=C/C=C/c1ccccc1)c1cc(=O)n(C)c(=O)[nH]1	-5.8	69.2*	0.1	26.6	3.5	-30.6
CC(=O)c1ccc(-n2c(-c3cc(-c4ccsc4)n[nH]3)n[nH]c2=S)cc1	64.7*	-5.4	1.0	-9.2	11.9	/
Cc1nc(N2CCN(C)CC2)c2cc(-c3ccccc3)sc2n1	2.2	?	3.8	17.2	/	96.5*
Cc1cccc(Cn2c(N3CCN(C)CC3)nc3c2c(=O)n(C)c(=O)n3C)c1	13.9	-8.7	-10.0	-3.9	1.9	-5.9
Fc1cccc2sc(Nc3nnc(-c4ccccc4)o3)nc12	0.5	72.5*	18.4	48.6	10.7	?
COc1ccccc1C(=O)NCC(=O)OCC(=O)c1cccc2ccccc12	/	60.3*	1.0	19.0	13.1	24.0
COc1cc(C=C(c2nc3ccccc3s2)c2nc3ccccc3s2)ccc1O	-4.0	17.2	17.1	14.3	33.9	11.5
O=C(O)c1[nH]c2ccccc2c1NS(=O)(=O)c1ccc(F)cc1	-5.0	3.4	8.8	-5.3	17.8	94.4*
Cc1ccc(C(=O)CSc2cc(C)[nH]c(=O)n2)cc1	40.8	21.4	63.6*	11.4	30.1	98.6*
O=C(Nc1ccc(S(=O)(=O)Nc2ncccn2)cc1)c1cccc(Br)c1	14.1	13.6	/	-2.3	1.3	0.9
Cc1nc2c(ncn2-c2ccccc2)c(=O)n1NC(=O)CN1CCOCC1	-0.8	-64.2	-2.5	-56.6*	9.0	-1.4
CCOC(=O)N1CCN(CC(O)COc2ccccc2[N+](=O)[O-])CC1 (stereo not given)	32.6	6.3	-4.2	-1.1	5.3	2.1
CC1CCN(c2ccc(NC(=O)C3CCCN3S(=O)(=O)c3ccc(F)cc3)cc2)CC1 (stereo not given)	/	/	/	/	/	32.9
O=C(Nc1ccc2c(c1)OCCO2)C1CCN(C(=O)c2ccc(Br)cc2)CC1	-20.1	-1.4	9.5	-7.4	14.9	-0.8
N#Cc1c(NC(=O)C2CC(c3ccccc3O)=NO2)sc2c1CCC2 (stereo not given)	-27.1	15.7	10.0	19.8	16.5	/
O=C(NNS(=O)(=O)c1ccc(C(=O)NC2CCCC2)cc1)c1ccncc1	-114.7	4.5	-3.9	-3.4	-3.2	98.5*
COc1ccc(C)cc1S(=O)(=O)NCC(c1ccco1)N1CCc2ccccc2C1 (stereo not given)	/	-6.3	6.8	1.3	9.3	-1.3
CC(C)c1ccc(/C=c2\sc3nc(-c4ccncc4)nn3c2=O)cc1	46.6	0.9	13.5	5.5	6.4	86.8*
O=C(Sc1ccc(Cl)cc1)c1ccccn1	/	-19.9	-0.4	1.4	21.8	98.1*
COc1cc(CC2COC(=O)C2(O)Cc2ccc(O)c(OC)c2)ccc1O (stereo not given)	-9.6	-4.9	0.7	-0.5	11.9	87.2*
CN(C)c1ccc(C2Nc3cccc4cccc(c34)N2)cc1	35.6	-24.0	-23.7	-23.0	15.7	-128.9
COc1cc(/C=N/Nc2ccccn2)ccc1O	28.1	36.8	-7.2	46.8	26.6	97.4*
Nc1ccc2nc(-c3cccnc3)[nH]c2c1	-4.4	26.5	-19.5	-4.8	7.4	99.7*
CCCCc1c(O)nc(SCC(=O)c2ccccc2)[nH]c1=O	14.0	-1.6	-4.2	-5.4	28.7	98.6*
Cc1ccc(-c2csc(NC(=O)c3ccco3)n2)cc1C	-7.2	62.4*	0.6	8.5	41.3	55.2
COc1ccc(-n2ncc3c(N4CCN(c5cccc(C)c5C)CC4)ncnc32)cc1	40.9	3.3	-3.2	-0.8	21.0	-2.6
Cc1ccc(S(=O)(=O)NC2=C(N3CCN(c4ccccc4F)CC3)C(=O)c3ccccc3C2=O)cc1	-18.1	-36.6	23.0	-36.6	19.9	-7.4
Cc1onc(-c2ccccc2Cl)c1C(=O)NC1CCS(=O)(=O)C1 (stereo not given)	6.7	2.9	-4.5	-2.8	12.7	96.3*

Bioassay records: PubChem, several laboratories
